Measured values taken from ChEMBL document CHEMBL5712885, “A chromatin activity-based chemoproteomic approach reveals a transcriptional repressome for gene-specific silencing” (Nat Commun, 2014).
Activity calls are given as the source filed them. The rule behind the calls is not given here. Where a SMILES comes first, the peptide text is derived from it. The star is where a group is joined. Cbz = O=C(OCc1ccccc1)*

How the values were obtained:
[1] = molecular target: T1, Histone-lysine N-methyltransferase EHMT2 (Mus musculus) (UniProt Q9Z148); details: C57BL/6, BMDM, dose 250.0 nM, time 16.0 hrs
T1 sequence (whole entry): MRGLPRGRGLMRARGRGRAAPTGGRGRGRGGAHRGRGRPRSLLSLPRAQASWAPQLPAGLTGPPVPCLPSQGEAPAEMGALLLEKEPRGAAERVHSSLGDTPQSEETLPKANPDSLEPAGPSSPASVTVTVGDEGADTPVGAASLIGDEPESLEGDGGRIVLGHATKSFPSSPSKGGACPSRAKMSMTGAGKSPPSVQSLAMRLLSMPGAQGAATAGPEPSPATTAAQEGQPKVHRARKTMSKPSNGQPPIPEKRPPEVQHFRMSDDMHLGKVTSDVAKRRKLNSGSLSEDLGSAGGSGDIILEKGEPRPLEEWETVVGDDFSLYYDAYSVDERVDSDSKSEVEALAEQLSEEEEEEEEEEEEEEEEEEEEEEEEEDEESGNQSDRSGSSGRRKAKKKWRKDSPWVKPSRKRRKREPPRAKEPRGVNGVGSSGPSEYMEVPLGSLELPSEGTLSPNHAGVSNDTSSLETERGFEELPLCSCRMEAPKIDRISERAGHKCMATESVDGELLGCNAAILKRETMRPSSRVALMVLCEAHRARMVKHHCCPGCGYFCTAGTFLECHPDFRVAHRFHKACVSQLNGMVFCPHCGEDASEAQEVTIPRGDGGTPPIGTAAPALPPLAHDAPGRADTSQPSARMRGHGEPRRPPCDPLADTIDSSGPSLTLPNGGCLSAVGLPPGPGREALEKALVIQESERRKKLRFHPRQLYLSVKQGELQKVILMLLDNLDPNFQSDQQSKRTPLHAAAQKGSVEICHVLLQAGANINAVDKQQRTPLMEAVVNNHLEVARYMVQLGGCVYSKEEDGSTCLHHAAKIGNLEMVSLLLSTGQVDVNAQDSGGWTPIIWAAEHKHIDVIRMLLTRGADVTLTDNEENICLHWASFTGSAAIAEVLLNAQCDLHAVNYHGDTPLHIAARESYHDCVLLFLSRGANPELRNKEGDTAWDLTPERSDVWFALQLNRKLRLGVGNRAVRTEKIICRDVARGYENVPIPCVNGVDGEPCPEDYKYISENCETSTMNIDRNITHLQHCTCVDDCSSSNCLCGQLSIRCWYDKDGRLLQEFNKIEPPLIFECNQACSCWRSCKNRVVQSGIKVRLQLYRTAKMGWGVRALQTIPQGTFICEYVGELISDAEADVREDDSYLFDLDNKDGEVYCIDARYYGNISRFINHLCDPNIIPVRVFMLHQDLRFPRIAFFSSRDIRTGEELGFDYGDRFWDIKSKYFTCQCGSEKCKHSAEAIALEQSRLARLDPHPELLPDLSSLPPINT

[2] = molecular target: T1, Histone-lysine N-methyltransferase EHMT2 (Mus musculus); details: C57BL/6, RAW264.7, dose 250.0 nM, time 16.0 hrs
[3] = molecular target: T1, Histone-lysine N-methyltransferase EHMT2 (Mus musculus); details: C57BL/6, RAW264.7, dose 250.0 nM, time 16.0 hrs; remark: listed apart in the source
[4] = molecular target: T1, Histone-lysine N-methyltransferase EHMT2 (Mus musculus); details: C57BL/6, BMDM, dose 250.0 nM, time 16.0 hrs; remark: listed apart in the source
[5] = molecular target: T1, Histone-lysine N-methyltransferase EHMT2 (Mus musculus); details: C57BL/6, BMDM, dose 250.0 nM, time 16.0 hrs; remark: listed apart in the source
[6] = molecular target: T1, Histone-lysine N-methyltransferase EHMT2 (Mus musculus); details: C57BL/6, BMDM, dose 250.0 nM, time 16.0 hrs; remark: listed apart in the source
RAW264.7 [7] = test: Cytotoxicity against mouse RAW264.7 cells assessed as reduction in cell survival at 1 uM after 9 days Giemsa staining based assay; type: toxicity; details: raw264.7, 216 h, time 9 day
How it was run: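 Raw264.7 cells plated at 50, 100 and 200 viable cells in duplicate wells, primed 48 h with 100 ng ml⁻¹ LPS, then given fresh media containing 1 μM inhibitor. Grown 9 days, then fixed in methanol-acetic acid (3:1) and stained 30 min with 10% Giemsa. Colonies over 20 cells counted. Survival expressed as percent of colonies on plates without LPS or inhibitor.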

RAW264.7 [8] = test: Down regulation of c-Myc protein expression in LPS tolerant mouse RAW264.7 cells with G9a overexpression at 1 ug/ml upto 90 mins in presence of LPS by immunoblot analysis; type: functional, cell-based; details: dose 1.0 µg/ml
RAW264.7 [9] = test: Down regulation of c-Myc protein expression in LPS tolerant mouse RAW264.7 cells at 1 ug/ml upto 90 mins in presence of LPS by immunoblot analysis; type: functional, cell-based; details: dose 1.0 µg/ml
How it was run: (§1)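 Raw264.7 cells (shRNA G9a-knockdown line with ≥90% knockdown, or empty-vector control) primed with 100 ng ml⁻¹ LPS for 24 h, then given 1 µg ml⁻¹ cycloheximide for indicated times. c-Myc was detected by anti-c-Myc immunoblot with γ-tubulin loading control. Bands were quantified by densitometry and plotted, and half-life was read from the fitted curve.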

RAW264.7 [10] = test: Down regulation of c-Myc protein expression in LPS tolerant mouse RAW264.7 cells with G9a knockdown at 1 ug/ml upto 90 mins by immunoblot analysis; type: functional, cell-based; details: dose 1.0 µg/ml
How it was run: as §1

RAW264.7 [11] = test: Upregulation of C-Myc protein expression in LPS tolerant mouse RAW264.7 cells in presence of G9a/LPS at 10 uM upto 4 hrs by immunoblot analysis; type: functional, cell-based
RAW264.7 [12] = test: Upregulation of C-Myc protein expression in LPS tolerant mouse RAW264.7 cells at 10 uM upto 4 hrs in presence of LPS by immunoblot analysis; type: functional, cell-based
RAW264.7 [13] = test: Upregulation of C-Myc protein expression in LPS tolerant mouse RAW264.7 cells with G9a knock down at 10 uM upto 4 hrs in presence of LPS by immunoblot analysis; type: functional, cell-based

COc1cc2c(NC3CCN(C(C)C)CC3)nc(C3CCCCC3)nc2cc1OCCCN1CCCC1
inhibition [1]: Active
inhibition [2]: Active
inhibition [3]: Active
inhibition [4]: Active
inhibition [5]: Active
inhibition [6]: Active
Activity (RAW264.7 [7]): Toxic

C[C@@H]1C[C@@H]([C@H](O)CC2CC(=O)NC(=O)C2)C(=O)[C@@H](C)C1
Activity (RAW264.7 [8]): inactive
Activity (RAW264.7 [9]): Active
Activity (RAW264.7 [10]): Active

CC(C)C[C@@H](C=O)NC(=O)[C@H](CC(C)C)NC(=O)[C@H](CC(C)C)NC(=O)OCc1ccccc1 (Cbz-Leu-Leu-Leu-aldehyde)
Activity (RAW264.7 [11]): inactive
Activity (RAW264.7 [12]): Active
Activity (RAW264.7 [13]): Active
